Experimental data taken from ChEMBL document CHEMBL1149892, “Structure-antifungal activity relationship of His-Phe-Arg-Trp-Gly-Lys-Pro-Val-NH2 and analogues” (2008).

Assays:
Type in all cases: functional
Candida albicans [1] = experiment: Antifungal activity against Candida albicans 10231 at 100 uM after 24hrs relative to amphotericin B
Summary of the method: (§1)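 Broth microdilution in RPMI-1640. Peptides come from DMSO stocks, final DMSO ≤2%, at final 200 and 100 μM. Inoculum is 1–5 × 10^3 CFU/mL from strains grown 24 h at 35 °C on Sabouraud-chloramphenicol agar. […] Growth control carries matched DMSO; amphotericin B defines 100% inhibition. Run in duplicate.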

Candida tropicalis [2] = experiment: Antifungal activity against Candida tropicalis C 131 at 200 uM after 24 hrs relative to amphotericin B; summary of the method: as §1
Candida tropicalis [3] = experiment: Antifungal activity against Candida tropicalis C 131 at 100 uM after 24 hrs relative to amphotericin B; summary of the method: as §1
Cryptococcus neoformans [4] = experiment: Antifungal activity against Cryptococcus neoformans ATCC 32264 at 25 uM after 48 hrs relative to amphotericin B; conditions: ATCC 32264, 48 h
Summary of the method: (§2)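 Microplate assay in RPMI-1640 with DMSO-dissolved peptide, final DMSO ≤2%. Inoculum is 1–5 × 10^3 CFU/mL from slants grown 24 h at 35 °C. Plates are held 48 h at 35 °C in a moist, dark chamber and read at OD405. Inhibition is taken against a DMSO-matched growth control after sterility-well subtraction; amphotericin B is set as 100%. Duplicate determinations.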

Cryptococcus neoformans [5] = experiment: Antifungal activity against Cryptococcus neoformans ATCC 32264 at 12.5 uM after 48 hrs relative to amphotericin B; conditions: ATCC 32264, 48 h; summary of the method: as §2
Cryptococcus neoformans [6] = experiment: Antifungal activity against Cryptococcus neoformans ATCC 32264 at 6.25 uM after 48 hrs relative to amphotericin B; conditions: ATCC 32264, 48 h; summary of the method: as §2
Cryptococcus neoformans [7] = experiment: Antifungal activity against Cryptococcus neoformans ATCC 32264 at 3.25 uM after 48 hrs relative to amphotericin B; conditions: ATCC 32264, 48 h; summary of the method: as §2
Cryptococcus neoformans [8] = experiment: Antifungal activity against Cryptococcus neoformans ATCC 32264 at 1.62 uM after 48 hrs relative to amphotericin B; conditions: ATCC 32264, 48 h; summary of the method: as §2
Cryptococcus neoformans [9] = experiment: Antifungal activity against Cryptococcus neoformans ATCC 32264 at 0.81uM after 48 hrs relative to amphotericin B; conditions: ATCC 32264, 48 h; summary of the method: as §2
Cryptococcus neoformans [10] = experiment: Antifungal activity against Cryptococcus neoformans ATCC 32264 at 0.40 uM after 48 hrs relative to amphotericin B; conditions: ATCC 32264, 48 h; summary of the method: as §2
Cryptococcus neoformans [11] = experiment: Antifungal activity against Cryptococcus neoformans ATCC 32264 at 200 uM after 48 hrs relative to amphotericin B; conditions: ATCC 32264, 48 h; summary of the method: as §2
Cryptococcus neoformans [12] = experiment: Antifungal activity against Cryptococcus neoformans ATCC 32264 at 100 uM after 48 hrs relative to amphotericin B; conditions: ATCC 32264, 48 h; summary of the method: as §2
Candida albicans [13] = experiment: Antifungal activity against Candida albicans 10231 at 200 uM after 24 hrs relative to amphotericin B; summary of the method: as §1
Cryptococcus neoformans [14] = experiment: Antifungal activity against Cryptococcus neoformans ATCC 32264 at 50 uM after 48 hrs relative to amphotericin B; conditions: ATCC 32264, 48 h; summary of the method: as §2

Row | Substance | inhibition at 100 µM (Candida albicans [1]) | inhibition at 200 µM (Candida tropicalis [2]) | inhibition at 100 µM (Candida tropicalis [3]) | inhibition at 25 µM (Cryptococcus neoformans [4]) | inhibition at 12.5 µM (Cryptococcus neoformans [5]) | inhibition at 6.25 µM (Cryptococcus neoformans [6]) | inhibition at 3.25 µM (Cryptococcus neoformans [7]) | inhibition at 1.62 µM (Cryptococcus neoformans [8]) | inhibition at 0.81 µM (Cryptococcus neoformans [9]) | inhibition at 0.4 µM (Cryptococcus neoformans [10]) | inhibition at 200 µM (Cryptococcus neoformans [11]) | inhibition at 100 µM (Cryptococcus neoformans [12]) | inhibition at 200 µM (Candida albicans [13]) | inhibition at 50 µM (Cryptococcus neoformans [14])
1 | H-HFKWGKFV-NH2 | 0% | 22% | 0% | 0% | 0% | 0% | 0% | 0% | 0% | 0% | 97% | 38% | 72% | 
2 | H-HFKWGKYV-NH2 | 0% | 0% | 0% | 49% | 40% | 31% | 36% | 33% | 31% | 26% | 83% | 50% | 15% | 50%
3 | H-HFRWGKFV-NH2 | 5% | 19% | 9% | 2% | 0% | 0% | 0% | 0% | 0% | 0% | 77% | 15% | 61% | 15%
4 | H-HFRWGKPV-NH2 | 0% | 0% | 0% | 0% | 0% | 0% | 0% | 0% | 0% | 0% | 24% | 9% | 0% | 0%
5 | H-HFRWGKYV-NH2 | 0% | 21% | 0% | 41% | 28% | 24% | 10% | 6% | 0% | 0% | 99% | 58% | 43% | 56%
6 | H-HFRWGRFV-NH2 | 1% | 64% | 1% | 26% | 26% | 18% | 12% | 11% | 10% | 7% | 94% | 72% | 80% | 67%
7 | H-HYKWGKFV-NH2 | 0% | 1% | 0% | 38% | 34% | 0% | 0% | 0% | 0% | 0% | 41% | 25% | 0% | 43%
8 | H-HYKWGKYV-NH2 | 0% | 3% | 0% | 22% | 19% | 10% |  |  |  |  | 63% | 42% | 0% | 39%
9 | H-HYKWGRFV-NH2 | 0% | 23% | 0% |  |  | 19% | 17% | 21% | 2% | 0% | 89% | 47% | 11% | 
10 | H-HYRWGKFV-NH2 | 0% | 1% | 0% | 24% | 21% | 16% | 16% | 5% | 0% | 0% | 35% | 21% | 10% | 37%
